# Article PMC11170706 (ACS Omega, 2024)
# What was measured:
# OSCC cell line SAS = test: MTT cell proliferation assay, SAS cells; assay type: cell-based, human; conditions: for IC50: Homo sapiens, 72 h, read-out: IC50 value (μM) SAS; for Selectivity index (SI) IC50 (HaCaT)/IC50 (SAS): ratio of IC50 in HaCaT to IC50 in SAS
# [1] = tested on: human normal cell line HaCaT; test: MTT cell proliferation assay, HaCaT cells; assay type: cell-based; conditions: 72 h, read-out: IC50 value (μM) HaCaT
# Method in brief: (§1)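 Human lines kept in DMEM with 10% FBS and 1% Pen-Strep at 37 °C, 5% CO2. 2 × 10^3 cells/well were seeded, grown 24 h, then exposed to test compound for 72 h (SAS and T.Tn: 0, 5, 10, 25, 50, 100 μM; HaCaT: 0, 10, 25, 50, 75, 100 μM). MTT (5 mg/mL stock) was added for 2 h, formazan dissolved in DMSO, and A570 read. Percentage proliferation was taken relative to untreated control. IC50 was read where the dose–response curve crosses 50%.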
# [2] = tested on: esophageal cancer cell line T.Tn; test: MTT cell proliferation assay, T.Tn cells; assay type: cell-based; conditions: Homo sapiens, 72 h, read-out: IC50 value (μM) T.Tn
# Method in brief: as §1
# SAS cells [3] = test: Colony formation; assay type: cell-based, human; conditions: for inhibition at 10 µM: read-out: inhibition/reduction of colony formation
# Method in brief: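 SAS cells were seeded at 2 × 10^3 per well and attached for 24 h. Test compound (1–20 μM range) was given for 24 h, then replaced with fresh medium for 10 days of growth. Colonies were washed in PBS, fixed in 70% ethanol for 4 h at −20 °C, stained with 0.01% crystal violet and counted. Plating efficiency = colonies/cells plated × 100. Survival fraction = PE treated/PE control.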
# SAS cells [4] = test: PI-RNase-based cell-cycle analysis; set-up: species or system human; conditions: 24 h, AA2 1-10 μM, AA3 5-20 μM, PI-RNase flow cytometry
# Method in brief: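 SAS cells were seeded at 2 × 10^5 per well, grown 24 h, then treated 24 h with test compound. Cells were trypsinized, PBS-washed and fixed overnight in 75% ethanol at −20 °C. They were stained with PI-RNase for 20 min in the dark and analysed by flow cytometry for the percentage of cells in each cycle phase.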
# SAS cells [5] = test: PI-based flow cytometric analysis of cell death; set-up: species or system human; conditions: 48 h, PI staining
# Method in brief: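 After 24 h attachment, 2 × 10^5 SAS cells per well received test compound for 48 h. Floating cells from the medium were pooled with trypsinized cells and washed three times in PBS. The unfixed cells were resuspended in PBS with PI and analysed by flow cytometry, with percentage of dead cells recorded.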
# SAS cells [6] = test: Annexin V-based flow cytometric analysis of apoptosis; assay type: cell-based, human; conditions: 48 h
# Method in brief: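 SAS cells were seeded at 2 × 10^5 per well, grown 24 h, then exposed to test compound for 48 h. Medium-borne and trypsinized cells were collected and washed three times in PBS. They were labelled with annexin V for 20 min, then PI for 10 min, and analysed by flow cytometry. Apoptosis was computed from quadrants Q2+Q4.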
# SAS cells [7] = test: Wound-healing scratch assay; assay type: cell-based, human; conditions: 24 h
# Method in brief: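 SAS cells were seeded at 6 × 10^5 per well and grown to a monolayer. Cells were serum-starved in DMEM for 6 h to block proliferation, then scratched with a pipette tip and PBS-washed. Test compound was added and wounds were imaged at 0 and 24 h. Percentage wound area remaining is reported as mean ± SD, Student's t test, p < 0.05.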
# [8] = tested on: Bcl-2, caspases, COX-2, MMP-9, survivin, VEGF, Akt/mTOR and STAT-3 in SAS cells; test: Western blot analysis of proteins involved in OSCC; assay type: cell-based, human; conditions: 24 h, AA2 2.5, 5, 10 μM, AA3 10, 15, 20 μM
# Method in brief: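 SAS cells were seeded at 4 × 10^5 per well, attached 24 h, then treated 24 h with test compound (0–20 μM). Lysis buffer: 20 mM HEPES, 250 mM NaCl, 2 mM EDTA, 0.1% Triton X-100, 1 mM DTT, protease inhibitors. Protein was quantified by Bradford and equal amounts run on 12% SDS-PAGE, then transferred to nitrocellulose. Blocking was 5% milk, primary antibody overnight at 4 °C, HRP secondary 2 h, ECL detection. α-Tubulin served as loading control.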
SMILES,IC50 (OSCC cell line SAS) [µM],Selectivity index (SI) IC50 (HaCaT)/IC50 (SAS) (OSCC cell line SAS),IC50 [1] [µM],IC50 [2] [µM],inhibition at 10 µM (SAS cells [3]; Homo sapiens) [%],effect on cell-cycle progression (SAS cells [4]),apoptosis (percentage of apoptotic cells) (SAS cells [6]; 5 μM) [%],apoptosis (percentage of apoptotic cells) (SAS cells [6]; 10 μM) [%],wound area (initial gap) remaining (SAS cells [7]; 5 μM),wound area (initial gap) remaining (SAS cells [7]; 10 μM),effect on Akt/mTOR and STAT-3 signaling pathways [8],effect on Bcl-2 expression [8],effect on caspase-3 and caspase-9 [8],other results
"O=c1[nH]cc(F)c(=O)[nH]1 [5-FU, 5-fluorouracil, reference compound]",3,1.3,4,,,,,,,,,,,
"CC(C)=CCc1c(-c2cc(O)c(O)cc2O)oc2c3c(cc(O)c2c1=O)OC(C)(C)C=C3 [AA2, artonin E]",6,12,72,8,> 90,arrest of these cells in the S-phase,18,22,over 60%,over 75%,inhibition of the Akt/mTOR and STAT-3 signaling pathways,downregulation of Bcl-2,activation of caspase-3 and caspase-9 in a dose-dependent manner,"inhibition at 5 µM (SAS cells [3]; Homo sapiens, read-out: inhibition of colony formation): > 90%; reduction of colony formation (SAS cells [3]; SAS cells, 2.5 μM, 24 h treatment, 10 days culture): over 50%; cell death (SAS cells [5]; 10 μM): more than 80%; apoptosis (percentage of apoptotic cells) (SAS cells [6]; 2.5 μM): 8%; wound area (initial gap) remaining (SAS cells [7]; 1 μM): approximately 25%; wound area (initial gap) remaining (SAS cells [7]; 2.5 μM): 40%"
"C=C(C)[C@H]1Cc2c(oc3c4c(cc(O)c3c2=O)OC(C)(C)C=C4)-c2c(O)cc(O)c(O)c21 [AA3, artobiloxanthone]",11,6.4,70,22,> 80,arrest of these cells in the S-phase,8,18,over 45%,over 60%,inhibition of the Akt/mTOR and STAT-3 signaling pathways,downregulation of Bcl-2,activation of caspase-3 and caspase-9 in a dose-dependent manner,cell death (SAS cells [5]; 20 μM): approximately 8%; apoptosis (percentage of apoptotic cells) (SAS cells [6]; 15 μM): 26%; apoptosis (percentage of apoptotic cells) (SAS cells [6]; 20 μM): 30%; wound area (initial gap) remaining (SAS cells [7]; 15 μM): over 65%; wound area (initial gap) remaining (SAS cells [7]; 20 μM): 90%
